Data: ChEMBL document CHEMBL1148174, “Antihyperlipidemic effect of flavonoids from Pterocarpus marsupium” (1993)

What was measured:
Assay type in all cases: functional
[1] = system: Rattus norvegicus; assay: Antihyperlipidemic activity in diet-induced hyperlipidemic rat model assessed as serum total cholesterol level at 40 mg/kg, po administered once daily in morning through gastric intubation for 14 days measured after 4 hrs of last dose
Method in brief: (§1)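 Male Charles Foster albino rats (200–250 g) fed a hyperlipidemic diet. Compound suspended in 5% EtOH/saline, given by gastric intubation each morning for 14 days; controls got vehicle. Killed 4 h after the last dose, serum taken by cardiac puncture. TC by Abell method, TG by Gottfried–Rosenberg, HDL-C by kit. LDL-C and VLDL-C by Friedewald calculation. Atherogenic index = (TC−HDL-C)/HDL-C. Mean ± SEM, n=6, t-test.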

[2] = system: Rattus norvegicus; assay: Antihyperlipidemic activity in diet-induced hyperlipidemic rat model assessed as serum VLDLC level at 40 mg/kg, po administered once daily in morning through gastric intubation for 14 days measured after 4 hrs of last dose; method in brief: as §1
[3] = system: Rattus norvegicus; assay: Antihyperlipidemic activity in diet-induced hyperlipidemic rat model assessed as serum triglyceride level at 40 mg/kg, po administered once daily in morning through gastric intubation for 14 days measured after 4 hrs of last dose; method in brief: as §1
[4] = system: Rattus norvegicus; assay: Antihyperlipidemic activity in diet-induced hyperlipidemic rat model assessed as serum HDLC level at 40 mg/kg, po administered once daily in morning through gastric intubation for 14 days measured after 4 hrs of last dose; method in brief: as §1
[5] = system: Rattus norvegicus; assay: Antihyperlipidemic activity in diet-induced hyperlipidemic rat model assessed as serum LDLC level at 40 mg/kg, po administered once daily in morning through gastric intubation for 14 days measured after 4 hrs of last dose; method in brief: as §1
[6] = system: Rattus norvegicus; assay: Antihyperlipidemic activity in diet-induced hyperlipidemic rat model assessed as ratio of HDLC to serum total cholesterol level at 40 mg/kg, po administered once daily in morning through gastric intubation for 14 days measured after 4 hrs of last dose
[7] = system: Rattus norvegicus; assay: Antihyperlipidemic activity in Triton-induced hyperlipidemic rat model assessed as serum total cholesterol level at 75 mg/kg, po administered for 2 days through gastric intubation immediately and 20 hrs after triton challenge measured after 4 hrs of last dose
Method in brief: (§2)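 Male Charles Foster albino rats (200–250 g), fasted 24 h, given Triton 400 mg/kg ip in saline. Compound given orally by gastric intubation right after Triton and again 20 h later. Killed by decapitation 4 h after the second dose. Serum separated and stored at −20°. Total cholesterol by Abell method, triglycerides by Gottfried–Rosenberg, total lipid by Frings–Dunn. Mean ± SEM, n=6, Student's t-test versus control.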

[8] = system: Rattus norvegicus; assay: Antihyperlipidemic activity in diet-induced hyperlipidemic rat model assessed as atherogenic index at 40 mg/kg, po administered once daily in morning through gastric intubation for 14 days measured after 4 hrs of last dose; method in brief: as §1
[9] = system: Rattus norvegicus; assay: Antihyperlipidemic activity in Triton-induced hyperlipidemic rat model assessed as serum triglyceride level at 75 mg/kg, po administered for 2 days through gastric intubation immediately and 20 hrs after triton challenge measured after 4 hrs of last dose; method in brief: as §2
[10] = system: Rattus norvegicus; assay: Antihyperlipidemic activity in Triton-induced hyperlipidemic rat model assessed as serum total lipid level at 75 mg/kg, po administered for 2 days through gastric intubation immediately and 20 hrs after triton challenge measured after 4 hrs of last dose; method in brief: as §2

Structure (SMILES) | Activity [1] [mg/dL] | Activity [2] [mg/dL] | Activity [3] [mg/dL] | Activity [4] [mg/dL] | Activity [5] [mg/dL] | Ratio [6] | Activity [7] [mg%] | AI [8] | Activity [9] [mg%] | Activity [10] [mg%]
COc1cc(O)cc2c1C(=O)C(O)(Cc1ccc(O)cc1)O2 (stereo unspecified) [CARPUSIN] | 350.6 | 41.1 | 190 | 32 | 292.8 | 0.09 | – | – | – | –
O=C1C[C@@H](c2ccc(O)cc2)Oc2cc(O)ccc21 [LIQUIRTIGENIN] | 323.2 | 39.6 | 198.1 | 38.01 | 245.7 | 0.11 | 406.7 | 7.5 | 572.9 | 837.3
